Here are results for five compounds from ChEMBL document CHEMBL1275392, “Assessment of chemoselective neoglycosylation methods using chlorambucil as a model” (2010).

One assay concerns HCT-15. The assay is described as follows: Growth inhibition of human HCT15 cells after 7 days by celltiter-glo assay. The assay is classed as functional. Particulars: HCT-15, 168 h.
The subject of a further assay is MCF7. Put plainly: Growth inhibition of human MCF7 cells after 7 days by celltiter-glo assay. The assay is classed as functional. The conditions noted are these: MCF7, 168 h. For orientation: ATP-based viability assays read luminescence as a measure of living cells.
The test system of another assay is DU-145. The assay is described as follows: Growth inhibition of human DU145 cells after 7 days by celltiter-glo assay. Type of assay: functional. The conditions noted are these: DU-145, 168 h.
The next assay has as its system A549. The assay is described as follows: Growth inhibition of human A549 cells expressing p53 after 7 days by celltiter-glo assay. The assay is classed as functional. The conditions noted are these: A549, 168 h.
In assay [1] the test system is SF-268. The assay is described as follows: Ratio of compound GI50 to chlorambucil GI50 for human SF268 cells. Type of assay: functional.
The nature of assay [2]: Growth inhibition of human p53 deficient Hep3B cells after 7 days by celltiter-glo assay. Type of assay: functional, Hep 3B2. The conditions noted are these: 168 h. Summed up: (§1)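 Cells seeded at 500 per well in 384-well plates. Compounds came from 30 mM DMSO stocks, serially diluted and tested in quadruplicate. Incubation was 7 d at 37 °C under 5% CO2. Calcein AM (10 μM) and EthD-1 were added, followed by a fluorescence read. CellTiter-Glo lysis was then done for 10 min at room temperature, with a luminescence read. GI50 came from curve fitting.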

Assay [3] has as its system SF-268. Put plainly: Growth inhibition of human SF268 cells after 7 days by celltiter-glo assay. The assay is classed as functional. Particulars: SF-268, 168 h.
Assay [4] is described as follows: Growth inhibition of human p53 deficient H1299 cells after 7 days by celltiter-glo assay. Type of assay: functional. The conditions noted are these: NCI-H1299, 168 h. In short, it runs like this: as §1
Another assay has as its system HT-29. Put plainly: Growth inhibition of human HT-29 cells after 7 days by celltiter-glo assay. The assay is classed as functional. Particulars: HT-29, 168 h.
Another assay deals with NCI-H460. The assay is described as follows: Growth inhibition of human NCI-H460 cells after 7 days by celltiter-glo assay. The assay is classed as functional. The conditions noted are these: NCI-H460, 168 h.
The test system of a further assay is SK-OV-3. The assay is described as follows: Growth inhibition of human SKOV3 cells after 7 days by celltiter-glo assay. The assay is classed as functional. Particulars: SK-OV-3, 168 h.

Take `CON(CCCc1ccc(N(CCCl)CCCl)cc1)[C@@H]1O[C@H]2[C@H](OC(=O)[C@H]2O)[C@H]1O`: the 50% growth inhibitory concentration (GI50) in the assay with HCT-15 is 0.99 µM; in the assay with MCF7, 1.1 µM; with DU-145, 1.9 µM; in the assay on A549 it was 3.7 µM; in assay [2], 1.3 µM; in the assay on SF-268 [3], 0.46 µM. For the same compound, the GI50 in assay [4] was determined as 0.4 µM; with HT-29, 3.6 µM; in the assay on NCI-H460, 3.8 µM; with SK-OV-3, 5.2 µM. Further, the RatioGI50 in the assay with SF-268 [1] came to 12.
Turning to `CON(CCCc1ccc(N(CCCl)CCCl)cc1)[C@H]1OC[C@H](O)[C@@H](O)[C@@H]1O`, the 50% growth inhibitory concentration (GI50) in the assay with HCT-15 came out at 0.83 µM; in the assay with MCF7 it was 1.2 µM; in the assay with DU-145, 2.2 µM; with A549, 2.2 µM; in assay [2], 1.6 µM; in the assay on SF-268 [3], 1.5 µM. The 50% growth inhibitory concentration (GI50) in [4] was determined as 0.93 µM; in the assay on HT-29, 1.5 µM; in the assay on NCI-H460 it was 2.9 µM; in the assay with SK-OV-3, 2.4 µM.
For the compound `CON(CCCc1ccc(N(CCCl)CCCl)cc1)C1OC[C@H](O)[C@H](O)[C@@H]1O` (stereo partly specified), the GI50 in the assay with HCT-15 was found to be 2.1 µM; in the assay with MCF7 it was 0.97 µM; in the assay with DU-145 it was 3.7 µM; with A549, 2.4 µM; in assay [2] it was 2.4 µM; with SF-268 [3], 2.1 µM. Further, the GI50 was determined as 3.3 µM in [4], 2.2 µM in the assay on HT-29, 5.7 µM in the assay with NCI-H460 and 2 µM in the assay on SK-OV-3.
For the compound `CON(CCCc1ccc(N(CCCl)CCCl)cc1)C1O[C@@H](CO)[C@H](O)[C@@H](O)[C@@H]1O` (stereo partly specified), the 50% growth inhibitory concentration (GI50) in the assay on HCT-15 is 0.88 µM; in the assay on MCF7, 3.2 µM; in the assay on DU-145, 4.8 µM; in the assay with A549 it was 3.3 µM; in assay [2], 3.9 µM; in the assay on SF-268 [3], 2 µM. The concentration for 50% growth inhibition (GI50) came out at 0.55 µM in [4], 2.9 µM with HT-29, 8 µM with NCI-H460 and 2.5 µM with SK-OV-3.
As for `CON(CCCc1ccc(N(CCCl)CCCl)cc1)C1O[C@H](C(=O)O)[C@H](O)[C@H](O)[C@H]1O` (stereo partly specified), the GI50 worked out at 8.1 µM in the assay on HCT-15; 4.5 µM in the assay with MCF7; 16.3 µM with DU-145; 17.1 µM in the assay with A549; 14.7 µM in [2]; 8.9 µM in the assay with SF-268 [3]. Also, the GI50 turned out to be 4.9 µM in [4], 14.9 µM with HT-29, 34 µM in the assay with NCI-H460 and 12.8 µM in the assay on SK-OV-3.

As a reminder, the GI50 is the concentration at which growth is held to half of that of the control. The low end stands for more potent growth inhibition, the high end for less potent growth inhibition.
